From ChEMBL document CHEMBL2429759, “Anti-tumor activity evaluation of novel chrysin-organogermanium(IV) complex in MCF-7 cells” (Bioorg Med Chem Lett, 2013)

Key:
[1] = system: MCF-10A; test: Growth inhibition of human MCF10A cells at 5 ug/ml by MTT assay; assay type: cell-based; settings: mcf-10a
[2] = system: MCF-10A; test: Growth inhibition of human MCF10A cells at 30 ug/ml by MTT assay; assay type: cell-based; settings: mcf-10a
[3] = system: MCF-10A; test: Disruption of cell integrity in human MCF10A cells at 10 ug/ml by immunofluorescence analysis relative to control; assay type: ADME, cell-based
[4] = system: MCF-10A; test: Disruption of microfilament organization in human MCF10A cells at 10 ug/ml by immunofluorescence analysis relative to control; assay type: ADME, cell-based
[5] = system: MCF-10A; test: Growth inhibition of human MCF10A cells at 10 ug/ml by MTT assay; assay type: cell-based; settings: mcf-10a
[6] = system: MCF-10A; test: Growth inhibition of human MCF10A cells at 20 ug/ml by MTT assay; assay type: cell-based; settings: mcf-10a
[7] = system: MCF-10A; test: Antimigratory activity against human MCF10A cells at 10 ug/ml by wound-healing assay; assay type: ADME, cell-based
Method in brief: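 Scratch wound-healing: monolayers wounded with a p200 pipette tip, kept with or without complex; images taken at 0 and 24 h; reference lines drawn equidistant.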

5-hydroxy-2-phenyl-7-(triphenylgermyloxy)-4H-chromen-4-one ethanol
growth inhibition (GI) [1]: 4.822%
growth inhibition (GI) [2]: 27.25%
Activity [3]: Non-toxic
Activity [4]: Non-toxic
growth inhibition (GI) [5]: 12.3%
growth inhibition (GI) [6]: 23.67%
Activity [7]: Toxic
